Compounds with a hit are over-represented: about 3.7% of the library has one in this group of screens.
TAAR1 antagonist – antagonists of human TAAR1. Q96RJ0. CHO RD-HGA16 TAAR1, Fluo-8 calcium fluorescence, antagonist. inhibition, % at 3 µM. 360,000 tested, 1.5% active. AID 624466;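 active = inhibition above a per-plate cutoff, the mean inhibition of test compounds on that plate plus 3 SD, cut at about 49% in these data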;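 also: 0% = DMSO plus EC80 beta-PEA response and 100% = DMSO alone without agonist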
Target sequence (Q96RJ0 whole entry, looked up): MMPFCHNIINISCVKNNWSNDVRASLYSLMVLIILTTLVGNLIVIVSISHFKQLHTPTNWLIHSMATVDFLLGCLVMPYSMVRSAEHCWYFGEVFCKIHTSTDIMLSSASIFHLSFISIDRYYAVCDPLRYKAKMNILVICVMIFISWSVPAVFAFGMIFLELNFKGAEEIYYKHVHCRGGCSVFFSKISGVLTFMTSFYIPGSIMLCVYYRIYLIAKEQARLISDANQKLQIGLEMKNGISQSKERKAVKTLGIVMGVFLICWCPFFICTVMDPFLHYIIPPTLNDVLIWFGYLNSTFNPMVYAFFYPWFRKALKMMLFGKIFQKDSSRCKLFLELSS
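Assay system: RD-HGA16 CHO cells with stable hTAAR1 and Gα16 / Reagent: EC80 β-phenethylamine stimulus / Doses: 3 µM, single point / Timing: dye loading 75 min at 37 °C, then 30 min room temperature / Measured by: Fluo-8 intracellular calcium dye fluorescence, real-time kinetic reads / Controls: vehicle wells and EC80 agonist wells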
rCAG binder – molecules binding r(CAG) RNA repeats; r(CAG) RNA repeat, TO-PRO-1 dye displacement fluorescence; inhibition, % at 3 µM; 370,000 tested, 1.3% active;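 active = inhibition above the plate cutoff, the mean of all test compounds on that plate plus 3 SD, cut at about 35% in these data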;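 also: 0% = DMSO alone and 100% = 100 µM mitoxantrone as full dye displacement; higher means more dye released from RNA so lower well fluorescence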
TAAR1 agonist – human TAAR1 agonism. Q96RJ0. CHO RD-HGA16 TAAR1, Fluo-8 calcium fluorescence; vehicle wells 0%, saturating PEA agonist 100%. activation, % at 3 µM. 360,000 tested, 0.99% active;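 active = activation above the mean activation of all test compounds in the run plus 3 SD, cut at about 38% in these data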
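System: CHO-derived RD-HGA16 cells with stable Gα16 and human TAAR1 / Times: 17-24 h plating, Fluo-8 75 min 37 °C, 30 min RT / Technique: calcium-sensitive Fluo-8 signal, excitation 470-495, emission 515-575 nm / Measure: % activation relative to PEA EC100 response / Benchmarks: DMSO and PEA EC100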
core dimer inh – blocks dimerization of HCV core protein | 300,000 tested, 0.33% active | inhibition, % at 5 µM | TR-FRET GST/Flag-core106 dimerization, 1536-well;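 active = inhibition above the mean of all tested compounds plus 3 SD, set per screening campaign, cut at about 45% in these data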
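Test system: GST/Flag-tagged HCV core106 proteins; Medium: KF-containing HEPES buffer, pH 7.45, DTT, CHAPS, BSA; Times: compound-protein-antibody incubation 4 h at 22.5 °C; Detection: TR-FRET 671 and 617 nm emission; Benchmarks: wells lacking GST-core106 and wells with excess unlabelled core106.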
NS3 helicase inh – inhibitors of Hepatitis C virus NS3 helicase. NS3 helicase DNA unwinding, Cy5 molecular beacon fluorescence. inhibition, % at 10.9 µM. 290,000 tested, 0.56% active. AID 1800;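 active = inhibition above the mean of all tested compounds plus 3 SD, set per campaign, cut at about 35% in these data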;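 also: 0% = DMSO wells and 100% = thioflavine S control wells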
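Assay system: hepatitis C virus NS3 helicase domain fragment enzyme. Also added: annealed dual-labelled DNA beacon duplex, ATP-started. Timing: 1 h reaction at 25 °C, ATP-initiated. Technique: Cy5 fluorescence at 0 and 60 min, beacon hairpin quenching. Evaluation: % inhibition of unwinding. Replication: one well per compound.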
nonsel antag count – counter-screen for TAAR1 antagonists: nonselective antagonists. inhibition, % at 3 µM. counterscreen cell line, calcium fluorescence, antagonist mode. shares compounds with TAAR1 antagonist. 2,400 tested, 77% active; in the data active = inhibition above about 22%;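 also: CHO-Ga16 host cells stimulated with ATP at an EC80 level; 0% = agonist EC80 plus vehicle and 100% = vehicle without agonist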
TAAR1 antag conf – confirmation of human TAAR1 antagonists. inhibition, % at 3 µM. 2,400 tested, 40% active. AID 651785. shares compounds with TAAR1 antagonist. TAAR1-expressing cells, fluorescence antagonist read-out; in the data active = inhibition above about 49%;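 also: CHO-Ga16 host cells challenged with agonist PEA near its EC80; 0% = agonist at EC80 plus vehicle and 100% = vehicle with no agonist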
Ga16 ag counter – nonselective Ga16 agonist in TAAR1 antagonist counter-screen; 2,400 tested, 18% active; activation, % at 3 µM; Ga16-expressing cells, calcium fluorescence, agonist counterscreen; shares compounds with TAAR1 antagonist; in the data active = activation above about 12%;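 also: 0% = vehicle wells and 100% = saturating stimulus response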
TAAR1 ag counter – TAAR1 agonism, antagonist counter-screen. shares compounds with TAAR1 antagonist. activation, % at 3 µM. AID 651955. 2,400 tested, 2% active. hTAAR1 cell line, fluorescence activation, agonist mode; in the data active = activation above about 37%;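 also: CHO cells stably expressing TAAR1 with calcium dye readout; 0% = DMSO vehicle and 100% = full agonist response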
Starred values were filed as active, the others as inactive; x = not tested or not shown.

SMILES	TAAR1 antagonist	rCAG binder	TAAR1 agonist	core dimer inh	NS3 helicase inh	nonsel antag count	TAAR1 antag conf	Ga16 ag counter	TAAR1 ag counter
CCCCCCCCN1C(=O)[C@@H](CC(=O)NCCCN2CCCC2=O)C[C@@]2(C(=O)OC)C1=C[C@H](C(C)C)O[C@@H]2C1CC1	x	1	x	x	x	x	x	x	x
CN1C(=O)c2cc(NS(=O)(=O)c3cccc(F)c3)ccc2OC[C@@H]2O[C@H](CC(=O)O)CC[C@H]21	x	0	x	x	x	x	x	x	x
COc1ccccc1CN(C)C(=O)c1cc(-c2cccs2)nc2ccccc12	70*	0	12	-3	-16	37*	56*	6	5
O=C(NCc1c(F)cccc1F)C1CCC(CNS(=O)(=O)c2cccc3cccnc23)CC1 (configuration not stated)	x	1	x	x	x	x	x	x	x
Cn1c(/C=C(\C#N)C(N)=S)ccc1-c1ccc(Br)cc1	67*	11	10	x	16	25*	39	6	15
Cc1ccc(NC(=O)Nc2cccnc2)cc1NC(=O)Nc1cccnc1	50*	12	2	23	-4	19	35	3	4
Nc1nc2ncccc2cc1C(=O)NC1CC1	-21	2	0	x	x	x	x	x	x
Cc1noc(NS(=O)(=O)c2ccc(NC(=O)/C=C/c3ccc(Cl)cc3Cl)cc2)c1C	-10	25	1	x	x	x	x	x	x
CC(C)(C)OC(=O)NCCCC[C@H](NC(=O)c1nc[nH]c1C(=O)NCC(=O)OCc1ccccc1)C(=O)OC(C)(C)C	55*	-3	8	-2	-17	23*	29	1	-1
COc1ccc(S(=O)(=O)Nc2ccc(O)c(Sc3ncn[nH]3)c2)cc1	-15	1	1	-13	-6	x	x	x	x
C=CCN1C(=O)[C@H](CC(=O)NCCC(C)C)[C@@]2(C(=O)OCC)CCCC=C12	x	-2	x	x	x	x	x	x	x
COC(=O)[C@]12C[C@H](CC(=O)NCc3ccccc3)C(=O)N(CCC3=CCCCC3)C1=C[C@H](COCc1ccccc1)O[C@@H]2C	-11	5	0	x	x	x	x	x	x
COc1cc2cnc(-c3ccccc3)c(-c3cccc(C(F)(F)F)c3)c2cc1OC	51*	3	9	x	x	15	19	2	2
O=S(=O)(c1ccc(F)cc1)n1c(CN2CCOCC2)nc2ccccc21	x	4	x	x	x	x	x	x	x
COc1ccc(CCNC(=O)C(=O)NCC2OCCN2C(=O)c2ccc(Cl)cc2)cc1 (configuration not stated)	60*	-1	12	-7	5	22*	37	8	12
COc1cc(C)ccc1NC(=O)Cc1csc(NC(=O)Nc2ccccc2OC)n1	66*	4	11	2	x	34*	53*	9	10
COc1ccc(-n2nc(C(=O)NCC(=O)Nc3cccc(Cl)c3)c3ccccc3c2=O)cc1OC	55*	0	20	-52	-30	25*	48	10	11
O=C(Nc1ccc2oc(-c3ccccc3)nc2c1)c1ccccc1F	24	1	12	-4	-5	x	x	x	x
C[C@H](CO)N1C[C@H](C)[C@@H](CN(C)C(=O)Nc2ccc3c(c2)OCO3)Oc2c(NC(=O)Nc3ccccc3)cccc2C1=O	58*	5	7	x	x	26*	41	3	4
CN(C)CC(c1ccc(O)cc1)C1(O)CCCCC1 (configuration not stated)	x	2	x	x	x	x	x	x	x
CC(C)(C)N(Cc1cn(CC2CCCCC2)nn1)S(=O)(=O)c1ccc(F)cc1Br	x	-2	x	x	x	x	x	x	x
O=C(Nc1cccc(S(=O)(=O)N2CCCCCC2)c1)c1ccc(Cl)nc1	54*	4	9	x	x	27*	37	8	7
O=C(NCc1ccco1)C1CCCN(c2ncccn2)C1 (configuration not stated)	x	1	x	x	x	x	x	x	x
CCOC1=C(C#N)CC2(CC1)c1ccccc1-c1ccccc12	71*	1	3	x	x	24*	41	5	7
COc1ccc(C2CC(=O)C(c3ccccc3)=CN2Cc2ccccc2)cc1 (configuration not stated)	58*	5	2	x	x	28*	48	3	9
SMILES	TAAR1 antagonist	rCAG binder	TAAR1 agonist	core dimer inh	NS3 helicase inh	nonsel antag count	TAAR1 antag conf	Ga16 ag counter	TAAR1 ag counter
Oc1ccccc1Nc1nc(NCc2ccccc2)c2ccccc2n1	13	16	13	-1	-69	x	x	x	x
Cc1nnc2sc(COc3ccccc3)nn2c1=O	-4	1	0	15	-4	x	x	x	x
CC(C)(C)c1cc(C(=O)NCc2cc(F)cc3c2OCOC3)n(Cc2ccccc2)n1	81*	-5	4	5	-10	34*	55*	5	2
COc1ccc(/C=N/NC(=O)c2ccccc2OCc2ccccc2)c(OC)c1	49*	5	3	21	-8	7	31	2	1
CC(C)(C)c1ccc(S(=O)(=O)N2CCC(C(=O)N3CCN(C4CCCCC4)CC3)CC2)cc1	x	2	x	x	x	x	x	x	x
CC[C@@]1(c2ccc(C)cc2)C(=O)N(C(=O)OC)N1C(=O)OC	x	1	x	x	x	x	x	x	x
Cc1ccccc1NC(=O)N(C)[C@H]1C[C@H]2c3[nH]c4c(-c5ccccc5)cccc4c3CCN2C(=O)[C@H]1[C@H](C)O	57*	6	16	x	x	29*	35	6	4
CCN(CC)c1ccc(S(=O)(=O)N2CCOCC2)cc1NC(=O)COC(=O)/C=C/c1ccccc1	70*	4	17	x	x	31*	48	7	5
CCn1nnc(-c2ccccc2NS(=O)(=O)c2ccc(S(=O)(=O)N3CCCCCC3)cc2)n1	-1	2	15	5	3	x	x	x	x
CCN1CCCCC(NC(=O)c2ccccc2C)C1=O (configuration not stated)	x	-1	x	x	x	x	x	x	x
Cc1cc(C)c2sc(N(CCCN(C)C)C(=O)c3ccc(S(=O)(=O)N(C)Cc4ccccc4)cc3)nc2c1	50*	3	35	-8	x	39*	40	26*	46*
COc1ccc(OC)c(-c2cc(C(=O)N/N=C/c3ccc(F)cc3)c3ccccc3n2)c1	-18	7	2	14	x	x	x	x	x
Cc1ccc(CSc2ccc3nnc(-c4ccccn4)n3n2)cc1	61*	-3	2	10	0	25*	35	6	6
CC(C)CCNC(=O)[C@@H](Cc1ccccc1)NC(=O)[C@H]1O[C@@H](n2ccc(=O)[nH]c2=O)[C@H](O)[C@@H]1O	-11	1	1	x	x	x	x	x	x
CCOc1ccccc1NC(=O)c1cc(-c2cc(OC)c(OC)c(OC)c2)nc2ccccc12	59*	19	6	13	-29	29*	51*	4	2
